Reference: ChEMBL document CHEMBL4706620, “Design, synthesis, biological activity evaluation of 3-(4-phenyl-1H-imidazol-2-yl)-1H-pyrazole derivatives as potent JAK 2/3 and aurora A/B kinases multi-targeted inhibitors” (Eur J Med Chem, 2021)
The source made the active and inactive calls. The rule behind the calls is not given here.

Key:
JAK2/JAK3 (Homo sapiens) [1] = biological target: T1, JAK2/JAK3 (Homo sapiens) (UniProt P52333+O60674); assay: Inhibition of JAK2/3 in human HCT116 cells assessed as inhibition of STAT5 phosphorylation at 1 to 20 uM measured after 48 hrs by Western blot analysis; type: cell-based; settings: HCT-116, dose 1-20 µM
In short: (§1)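 K562 or HCT116 cells treated 48 h at 1, 10 and 20 µM alongside untreated control; lysed in cold RIPA, protein by BCA, SDS-PAGE, nitrocellulose transfer, 5% milk block, primary antibody overnight at 4 °C, secondary 1 h; p-Aurora A, p-Aurora B, p-STAT3, p-STAT5 probed with GAPDH loading control.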

Aurora kinase B [2] = biological target: T2, Aurora kinase B (Homo sapiens, UniProt Q96GD4); assay: Inhibition of Aurora B phosphorylation in human HCT116 cells incubated for 48 hrs by Western blot analysis; type: cell-based; settings: HCT-116, dose 1-20 µM; in short: as §1
Homo sapiens [3] = species on record: Homo sapiens; assay: Selectivity for JAK3 (unknown origin) over Aurora B (unknown origin)
K562 [4] = assay: Cell cycle arrest in human K562 cells assessed as accumulation of diploid cells at S phase at 1 uM incubated for 48 hrs by propidium iodide staining based flow cytometric analysis (reference value: 35.94 %); type: functional
[5] = biological target: Tyrosine-protein kinase JAK2 (Homo sapiens, UniProt O60674); assay: Inhibition of JAK2 (unknown origin) incubated for 40 mins in presence of ATP by Kinase-glo luminescence assay
K562 [6] = assay: Cell cycle arrest in human K562 cells assessed as accumulation of diploid cells at G2 phase at 10 uM incubated for 48 hrs by propidium iodide staining based flow cytometric analysis (reference value: 7.73 %); type: functional
Aurora kinase B [7] = biological target: T2, Aurora kinase B; assay: Inhibition of Aurora B phosphorylation in human K562 cells incubated for 48 hrs by Western blot analysis; type: cell-based; settings: dose 1-20 µM; in short: as §1
K562 [8] = assay: Cell cycle arrest in human K562 cells assessed as accumulation of diploid cells at G2 phase at 20 uM incubated for 48 hrs by propidium iodide staining based flow cytometric analysis (reference value: 7.73 %); type: functional
Homo sapiens [9] = species on record: Homo sapiens; assay: Selectivity for JAK2 (unknown origin) over Aurora A (unknown origin)
K562 [10] = assay: Cell cycle arrest in human K562 cells assessed as accumulation at […] phase at 1 uM incubated for 48 hrs by propidium iodide staining based flow cytometric analysis (reference value: 1.90 %); type: functional
HCT-116 [11] = assay: Cell cycle arrest in human HCT116 cells assessed as accumulation of diploid cells at G1 phase at 20 uM incubated for 48 hrs by propidium iodide staining based flow cytometric analysis (reference value: 77.62 %); type: functional
HCT-116 [12] = assay: Cell cycle arrest in human HCT116 cells assessed as accumulation of diploid cells at G1 phase at 1 uM incubated for 48 hrs by propidium iodide staining based flow cytometric analysis (reference value: 77.62 %); type: functional
Aurora kinase B [13] = biological target: T2, Aurora kinase B; assay: Inhibition of Aurora B (unknown origin) incubated for 40 mins in presence of ATP by Kinase-glo luminescence assay
In short: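 Kinase reaction at 30 °C for 40 min in 40 mM Tris pH 7.4, 10 mM MgCl2, 0.1 mg/ml BSA, 1 mM DTT, 10 µM ATP, kinase plus substrate; compounds added from 10% DMSO dilutions (1% DMSO final). Remaining ATP measured by Kinase-Glo Plus luminescence; IC50 from nonlinear regression, normalized dose-response fit.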

JAK2/JAK3 (Homo sapiens) [14] = biological target: T1, JAK2/JAK3 (Homo sapiens); assay: Inhibition of JAK2/3 in human HCT116 cells assessed as inhibition of STAT3 phosphorylation at 1 to 20 uM measured after 48 hrs by Western blot analysis; type: cell-based; settings: HCT-116, dose 1-20 µM; in short: as §1
Homo sapiens [15] = species on record: Homo sapiens; assay: Selectivity for JAK2 (unknown origin) over Aurora B (unknown origin)
K562 [16] = assay: Cell cycle arrest in human K562 cells assessed as accumulation at […] phase at 20 uM incubated for 48 hrs by propidium iodide staining based flow cytometric analysis (reference value: 1.90 %); type: functional
K562 [17] = assay: Cell cycle arrest in human K562 cells assessed as accumulation of diploid cells at G2 phase at 1 uM incubated for 48 hrs by propidium iodide staining based flow cytometric analysis (reference value: 7.73 %); type: functional
HCT-116 [18] = assay: Cell cycle arrest in human HCT116 cells assessed as accumulation of diploid cells at S phase at 1 uM incubated for 48 hrs by propidium iodide staining based flow cytometric analysis (reference value: 11.92 %); type: functional
HCT-116 [19] = assay: Cell cycle arrest in human HCT116 cells assessed as accumulation of diploid cells at G1 phase at 10 uM incubated for 48 hrs by propidium iodide staining based flow cytometric analysis (reference value: 77.62 %); type: functional
[20] = Cytotoxicity against HCoEpiC assessed as reduction in cell growth measured after 72 hrs by CCK8 assay; settings: Homo sapiens
K562 [21] = assay: Cell cycle arrest in human K562 cells assessed as accumulation of diploid cells at G1 phase at 10 uM incubated for 48 hrs by propidium iodide staining based flow cytometric analysis (reference value: 56.33 %); type: functional
HUVEC = assay: Cytotoxicity against HUVEC assessed as reduction in cell growth measured after 72 hrs by CCK8 assay; type: cell-based; settings: Homo sapiens
Aurora kinase A = biological target: T3, Aurora kinase A (Homo sapiens, UniProt O14965); assay: Inhibition of Aurora A (unknown origin) incubated for 40 mins in presence of ATP by Kinase-glo luminescence assay
T3 sequence (O14965 whole entry): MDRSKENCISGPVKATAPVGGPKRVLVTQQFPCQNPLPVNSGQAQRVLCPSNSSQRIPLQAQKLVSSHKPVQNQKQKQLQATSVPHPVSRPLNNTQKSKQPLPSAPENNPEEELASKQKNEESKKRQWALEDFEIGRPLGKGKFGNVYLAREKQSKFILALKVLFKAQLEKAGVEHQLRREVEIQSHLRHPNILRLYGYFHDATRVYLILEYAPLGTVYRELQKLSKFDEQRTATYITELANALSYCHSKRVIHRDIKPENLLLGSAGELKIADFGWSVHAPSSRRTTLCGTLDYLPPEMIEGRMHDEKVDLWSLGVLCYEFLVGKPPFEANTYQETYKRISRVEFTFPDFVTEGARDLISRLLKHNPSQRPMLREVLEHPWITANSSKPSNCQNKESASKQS

HCT-116 [22] = assay: Cell cycle arrest in human HCT116 cells assessed as accumulation of diploid cells at S phase at 20 uM incubated for 48 hrs by propidium iodide staining based flow cytometric analysis (reference value: 11.92 %); type: functional
HCT-116 [23] = assay: Cell cycle arrest in human HCT116 cells assessed as accumulation of diploid cells at G2 phase at 1 uM incubated for 48 hrs by propidium iodide staining based flow cytometric analysis (reference value: 10.46 %); type: functional
K562 [24] = assay: Cell cycle arrest in human K562 cells assessed as accumulation at […] phase at 10 uM incubated for 48 hrs by propidium iodide staining based flow cytometric analysis (reference value: 1.90 %); type: functional
JAK2/JAK3 (Homo sapiens) [25] = biological target: T1, JAK2/JAK3 (Homo sapiens); assay: Inhibition of JAK2/3 in human K562 cells assessed as inhibition of STAT5 phosphorylation at 1 to 20 uM measured after 48 hrs by Western blot analysis; type: cell-based; settings: dose 1-20 µM; in short: as §1
[26] = biological target: T4, Aurora kinase A (Homo sapiens) (UniProt O14965); assay: Inhibition of Aurora A phosphorylation in human K562 cells incubated for 48 hrs by Western blot analysis; type: cell-based; settings: dose 1-20 µM; in short: as §1
T4 sequence (whole entry): T3 sequence (O14965 whole entry)

Homo sapiens [27] = species on record: Homo sapiens; assay: Selectivity for JAK3 (unknown origin) over Aurora A (unknown origin)

T2 sequence (Q96GD4 whole entry): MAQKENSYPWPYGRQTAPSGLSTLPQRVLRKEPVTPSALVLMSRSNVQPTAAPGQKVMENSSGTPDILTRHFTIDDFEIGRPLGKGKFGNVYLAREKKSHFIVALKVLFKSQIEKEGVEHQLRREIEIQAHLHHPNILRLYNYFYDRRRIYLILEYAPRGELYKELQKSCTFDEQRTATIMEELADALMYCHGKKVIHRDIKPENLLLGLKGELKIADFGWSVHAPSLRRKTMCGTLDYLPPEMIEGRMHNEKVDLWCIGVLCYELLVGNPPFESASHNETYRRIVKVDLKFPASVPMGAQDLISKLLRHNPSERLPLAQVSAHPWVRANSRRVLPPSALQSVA
T1 sequence (O60674 whole entry, looked up): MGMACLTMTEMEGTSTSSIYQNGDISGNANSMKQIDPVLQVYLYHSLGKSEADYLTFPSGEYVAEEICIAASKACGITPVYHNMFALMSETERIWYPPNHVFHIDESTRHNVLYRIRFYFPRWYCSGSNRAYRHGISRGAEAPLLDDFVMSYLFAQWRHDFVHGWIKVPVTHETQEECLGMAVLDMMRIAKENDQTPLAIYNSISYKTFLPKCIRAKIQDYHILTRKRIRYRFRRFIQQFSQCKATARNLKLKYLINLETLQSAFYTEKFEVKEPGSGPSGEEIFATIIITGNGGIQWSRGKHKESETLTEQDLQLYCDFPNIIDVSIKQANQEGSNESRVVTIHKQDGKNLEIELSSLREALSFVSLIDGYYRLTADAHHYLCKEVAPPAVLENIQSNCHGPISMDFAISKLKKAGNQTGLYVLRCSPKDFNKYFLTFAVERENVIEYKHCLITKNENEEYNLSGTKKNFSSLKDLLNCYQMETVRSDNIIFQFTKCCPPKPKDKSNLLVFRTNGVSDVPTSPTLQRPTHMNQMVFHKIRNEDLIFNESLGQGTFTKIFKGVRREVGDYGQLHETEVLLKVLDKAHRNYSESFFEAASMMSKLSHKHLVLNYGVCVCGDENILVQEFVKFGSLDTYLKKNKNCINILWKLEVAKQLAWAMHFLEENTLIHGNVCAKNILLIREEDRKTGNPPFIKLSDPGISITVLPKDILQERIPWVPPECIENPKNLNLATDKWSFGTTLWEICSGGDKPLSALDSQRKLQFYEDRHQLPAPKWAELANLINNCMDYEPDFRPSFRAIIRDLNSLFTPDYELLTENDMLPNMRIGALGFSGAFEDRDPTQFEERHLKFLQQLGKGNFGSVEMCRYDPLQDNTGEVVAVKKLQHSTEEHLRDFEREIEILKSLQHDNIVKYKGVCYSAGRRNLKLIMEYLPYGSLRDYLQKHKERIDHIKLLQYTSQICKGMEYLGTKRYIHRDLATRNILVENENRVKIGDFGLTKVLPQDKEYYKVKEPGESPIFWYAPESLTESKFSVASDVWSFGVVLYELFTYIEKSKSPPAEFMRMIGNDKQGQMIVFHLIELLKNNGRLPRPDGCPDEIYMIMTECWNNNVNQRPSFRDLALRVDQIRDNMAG
T1 sequence (P52333 whole entry, looked up): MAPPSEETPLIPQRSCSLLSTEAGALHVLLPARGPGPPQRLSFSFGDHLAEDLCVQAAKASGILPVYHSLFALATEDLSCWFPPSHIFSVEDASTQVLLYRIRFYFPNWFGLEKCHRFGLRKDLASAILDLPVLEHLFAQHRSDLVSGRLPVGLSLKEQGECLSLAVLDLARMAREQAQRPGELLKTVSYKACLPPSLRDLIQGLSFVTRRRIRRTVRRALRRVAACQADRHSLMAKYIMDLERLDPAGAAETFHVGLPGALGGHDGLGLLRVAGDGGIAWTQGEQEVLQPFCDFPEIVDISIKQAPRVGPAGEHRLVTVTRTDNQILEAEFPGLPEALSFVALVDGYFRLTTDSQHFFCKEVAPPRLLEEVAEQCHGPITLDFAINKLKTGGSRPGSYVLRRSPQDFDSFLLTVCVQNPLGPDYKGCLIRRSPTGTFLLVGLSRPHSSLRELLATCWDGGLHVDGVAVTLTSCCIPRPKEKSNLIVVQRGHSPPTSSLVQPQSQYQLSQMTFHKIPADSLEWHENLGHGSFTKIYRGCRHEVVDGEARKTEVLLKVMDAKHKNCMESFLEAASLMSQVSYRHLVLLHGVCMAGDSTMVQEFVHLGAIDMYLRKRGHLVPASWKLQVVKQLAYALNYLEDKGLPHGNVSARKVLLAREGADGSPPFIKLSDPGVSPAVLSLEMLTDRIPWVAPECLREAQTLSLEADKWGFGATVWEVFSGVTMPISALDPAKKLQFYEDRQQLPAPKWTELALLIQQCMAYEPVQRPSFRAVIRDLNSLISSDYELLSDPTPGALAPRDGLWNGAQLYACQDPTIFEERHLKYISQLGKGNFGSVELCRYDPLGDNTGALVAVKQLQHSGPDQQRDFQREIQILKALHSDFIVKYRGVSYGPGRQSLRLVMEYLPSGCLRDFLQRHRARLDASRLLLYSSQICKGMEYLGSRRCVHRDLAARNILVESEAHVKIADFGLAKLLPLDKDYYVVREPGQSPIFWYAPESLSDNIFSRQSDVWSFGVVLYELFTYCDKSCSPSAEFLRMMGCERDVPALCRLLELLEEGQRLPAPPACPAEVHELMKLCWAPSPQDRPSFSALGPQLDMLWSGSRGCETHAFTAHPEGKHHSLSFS
Chain of Tyrosine-protein kinase JAK2 (O60674 whole entry): as the sequence (O60674 whole entry, looked up) above

O=C(Nc1c[nH]nc1-c1nc(-c2ccc(CN3CCOCC3)cc2)c[nH]1)c1cccc(Cl)c1
inhibition (JAK2/JAK3 (Homo sapiens) [1]): Active
inhibition (Aurora kinase B [2]): Dose-dependent effect
Selectivity ratio (Homo sapiens [3]): 20
Activity (K562 [4]): 35.82%
IC50 [5]: 166 nM
Activity (K562 [6]): 16.27%
inhibition (Aurora kinase B [7]): Dose-dependent effect
Activity (K562 [8]): 19%
Selectivity ratio (Homo sapiens [9]): 20
Activity (K562 [10]): 1.9%
Activity (HCT-116 [11]): 57.52%
Activity (HCT-116 [12]): 72.2%
IC50 (Aurora kinase B [13]): 583 nM
inhibition (JAK2/JAK3 (Homo sapiens) [14]): Active
Selectivity ratio (Homo sapiens [15]): 20
Activity (K562 [16]): 2.06%
Activity (K562 [17]): 8.12%
Activity (HCT-116 [18]): 14.46%
Activity (HCT-116 [19]): 66.57%
IC50 [20]: 31500 nM
Activity (K562 [21]): 47.87%
IC50 (HUVEC): 29000 nM
IC50 (Aurora kinase A): 939 nM
Activity (HCT-116 [22]): 17.92%
Activity (HCT-116 [23]): 13.34%
Activity (K562 [24]): 2.09%
inhibition (JAK2/JAK3 (Homo sapiens) [25]): Active
inhibition [26]: Dose-dependent effect
Selectivity ratio (Homo sapiens [27]): 20
